We go through seven molecules from PubChem BioAssay.

Activity calls are given as the source filed them.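 The calls were made as follows, unless noted: active = compounds giving at least 50% inhibition in the cell-based MKP-3 phosphatase rescue imaging test; inactive = the rest.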

A word on the inhibition: it is the relative decrease from the control value, in per cent.

Assay [1] can be described thus: inhibitors of TNFa-induced NFkB p65 translocation, primary screen, imaging, HUVEC, MLSMR starter and 10KST1 sets (AID 438;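 active = inhibition above 20% together with a positive visual image hit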;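 also: compound added about 3h40 before a 20 min TNFalpha stimulation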;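 as to inhibition: signal is the nuclear over cytoplasmic p65 intensity ratio per well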). The conditions noted are these: HUVEC TNFa-induced p65 nuclear translocation; cell count: measured here: nuclei count (cytotoxicity indicator), at 2.08 µM; inhibition: at 2 µM, stronger effect = higher value, 0% TNFa-plus-vehicle, 100% no-TNFa wells.
Assay [2] can be described thus: endothelial E-selectin expression blockers – imaging, HUVEC, immunofluorescence, MLSMR starter and 10KST1 sets, primary screen (AID 487;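 active = visually confirmed hit in the image check and inhibition above 20%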;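 as to inhibition: signal is fraction of cell area covered by stained E-selectin grains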;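 as to nuclei count: 100% = median nuclei count of all wells on the same plate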). To be noted: HUVEC TNFalpha-induced E-selectin immunofluorescence imaging, at 2 µM; inhibition: stronger effect = higher value; nuclei count: measured here: cell number, toxicity.
Assay [3] is described as follows: Primary imaging screen for DUSP6 inhibitors that restore phospho-Erk in transfected HeLa cells, chemical complementation (AID 609).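 As to inhibition: phospho-Erk level distribution per well compared with pooled transfected vehicle control wells.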 The conditions noted are these: HeLa MKP-3 transfected, phospho-Erk imaging KS statistic, at 10 µM, cells stimulated with TPA for 15 min.
The target in assay [4] is Dual specificity protein phosphatase 6 (Homo sapiens) (UniProt Q16828). The description is as above. The conditions noted are these: HeLa MKP-3 transfected, phospho-Erk imaging KS statistic; at 10 µM; stronger effect = higher value; cells stimulated with TPA for 15 min.
In assay [5] the target is Voltage-gated potassium channel subunit beta-2 (Rattus norvegicus) (UniProt P62483). The experiment in a line: inhibitors of rat Kvbeta2 reductase activity – biochemical, NADPH fluorescence, primary screen (AID 622;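 active = fluorescence slope higher than the sample average by over 3 SD, cut at about -0.22 in these data, passing the limit was not always enough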;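 also: slope of raw intensity against log time taken from 70 to 1610 s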). The conditions noted are these: recombinant KvBeta, 4-cyanobenzaldehyde reduction, at 10 µM, stronger effect = higher value.
The target is the same in assay [6]. The experiment in a line: enhancers of rat Kvbeta2 NADPH turnover – biochemical, NADPH fluorescence, primary screen (AID 623;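 active = NADPH fluorescence slope more negative than the mean of all samples by about 3 SD, 99.7% confidence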;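 also: fluorescence intensity change per second fitted from 20 to 320 s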). The conditions noted are these: Recombinant KvBeta, NADPH fluorescence decrease slope, 10 min; at 10 µM; stronger effect = lower value.
The target in assay [7] is Alpha-2C adrenergic receptor (Homo sapiens) (UniProt P18825). Put plainly: compounds altering alpha2C-coupled GIRK flux – cell-based, HEK293 alpha2C/GIRK1/2, thallium flux, primary screen (AID 624;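 active = fluorescence slope after compound addition differing from the mean of all screened samples at 99.7% confidence, in either direction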;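 also: slope of fluorescence ratio to pre-addition baseline per second over 15 to 24 s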). To be noted: thallium flux BTC fluorescence, at 10 µM, actives lie on both sides.
Assay [8] can be described thus: inhibitors of larval lipid processing in zebrafish, primary screen, whole organism, PED6 fluorescence, gall bladder and intestine (AID 686;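 active = a full or partial loss of lipid-probe fluorescence in the fish gall bladder, intestine or both, judged by eye; inactive = no fluorescence loss, or compound toxic to the fish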;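 also: larvae 5 to 7 days old with five fish per well; signal comes from phospholipase A2 cleavage of quenched PED6 carried via bile; overnight exposure to compound and PED6 before scoring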). The conditions noted are these: Zebrafish larvae PED6 lipid processing, fluorescence scoring; screened at 20 µM (by protocol). The method in brief:
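System: live zebrafish larvae aged 5-7 days, whole organism; measure: graded gall bladder and intestinal fluorescence inhibition per well; incubation: overnight exposure; reagent: ingested quenched lipid PED6 at 100 nM; signal: By-eye fluorescence microscopy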

Assay [9] in a line: loss of swimming-algae plug formation – whole organism, Chlamydomonas reinhardtii, WT vs cilia-less mutant, absorbance, 96-well, primary screen (AID 463189;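 active = inhibition at or above 50% relative to wild type and mutant plate controls; inactive = inhibition below 50%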;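 also: 0% = wild type cc124 cells in DMSO and 100% = ciliumless bld1 mutant cells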). To be noted: Chlamydomonas reinhardtii gravitaxis, OD600 absorbance, 2 days; at 10 µM; stronger effect = higher value.
Setting [10] is: measured here: cell density z-score.
Setting [11] is: measured here: nuclear c-Myc green intensity z-score.
Where [12] appears, read: measured here: nuclear pErk red intensity z-score, stronger effect = higher value.

Dual specificity protein phosphatase 6 (Homo sapiens), sequence (Q16828 whole entry, looked up): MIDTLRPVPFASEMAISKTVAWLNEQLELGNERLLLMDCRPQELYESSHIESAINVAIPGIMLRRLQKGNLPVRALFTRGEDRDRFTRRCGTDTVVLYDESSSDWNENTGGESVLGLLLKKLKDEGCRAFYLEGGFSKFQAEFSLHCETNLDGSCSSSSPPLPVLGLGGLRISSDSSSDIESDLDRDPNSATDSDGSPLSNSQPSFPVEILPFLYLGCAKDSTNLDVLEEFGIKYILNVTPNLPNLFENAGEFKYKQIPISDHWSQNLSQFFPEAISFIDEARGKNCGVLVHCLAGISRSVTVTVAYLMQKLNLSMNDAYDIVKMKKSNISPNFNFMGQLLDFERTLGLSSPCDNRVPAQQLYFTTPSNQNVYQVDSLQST
Voltage-gated potassium channel subunit beta-2 (Rattus norvegicus), sequence (P62483 whole entry, looked up): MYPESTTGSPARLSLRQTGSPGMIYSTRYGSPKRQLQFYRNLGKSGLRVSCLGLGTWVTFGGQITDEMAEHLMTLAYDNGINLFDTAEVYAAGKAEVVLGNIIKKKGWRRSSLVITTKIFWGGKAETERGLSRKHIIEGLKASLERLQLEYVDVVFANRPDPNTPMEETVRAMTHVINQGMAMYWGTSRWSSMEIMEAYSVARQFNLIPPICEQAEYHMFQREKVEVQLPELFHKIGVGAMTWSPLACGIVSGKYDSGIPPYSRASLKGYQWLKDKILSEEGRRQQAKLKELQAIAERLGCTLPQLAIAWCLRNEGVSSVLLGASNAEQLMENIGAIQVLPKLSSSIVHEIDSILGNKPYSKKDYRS
Alpha-2C adrenergic receptor (Homo sapiens), sequence (P18825 whole entry, looked up): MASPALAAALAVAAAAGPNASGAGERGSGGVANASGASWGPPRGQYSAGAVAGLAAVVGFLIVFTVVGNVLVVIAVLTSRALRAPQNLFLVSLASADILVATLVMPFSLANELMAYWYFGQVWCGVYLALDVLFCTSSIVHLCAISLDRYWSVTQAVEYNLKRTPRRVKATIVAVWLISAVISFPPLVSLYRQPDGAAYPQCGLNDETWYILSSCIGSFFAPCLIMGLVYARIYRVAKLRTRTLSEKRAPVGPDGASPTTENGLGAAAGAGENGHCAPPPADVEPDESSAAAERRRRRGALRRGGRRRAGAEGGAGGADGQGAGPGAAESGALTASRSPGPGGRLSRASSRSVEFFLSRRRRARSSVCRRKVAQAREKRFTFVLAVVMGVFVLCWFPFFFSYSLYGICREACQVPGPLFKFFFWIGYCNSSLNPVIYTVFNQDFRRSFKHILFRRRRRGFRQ

As for `Cc1ccc(OCC(=O)NCC(=O)n2nc(C)cc2C)cc1`, the cell count in assay [1] was 580. For the same molecule, the inhibition in assay [1] is -8% (inactive); in assay [2] it was 13.1% (inactive); in [4], -7.01% (inactive); in assay [9] it was -1.21% (inactive). Moreover, in [2], the nuclei count came out at 170%. Further, the z-score is -0.967 in assay [3] (setting [10]), -0.193 in assay [3] (setting [11]) and 1.92 in assay [3] (setting [12]). In addition, in assay [5], the fluorescence slope was -0.382 (inactive). In addition, in assay [6], the NADPH fluorescence slope was -2.8e-05 (inactive). Besides, the slope in [7] is 0.00489 (inactive). Also, the result in assay [8] was inactive.

In the case of `Nc1nnc(CSCc2ccc(F)cc2)s1`, in assay [1], the cell count worked out at 537. The inhibition in assay [1] was 7% (inactive); in [2], 23.2% (inactive); in assay [4], -13.3% (inactive); in [9], 3.98% (inactive). The molecule further displayed a nuclei count in assay [2] of 111%. Also, the figures for the z-score in assay [3] (setting [10]), in assay [3] (setting [11]) and in [3] (setting [12]) were -1.12, 1.17 and -0.516, respectively. In addition, in assay [5], the fluorescence slope is -0.473 (inactive). Further, the NADPH fluorescence slope in assay [6] was -2.4e-05 (inactive). For the same molecule, in assay [7], the slope was 0.00497 (inactive). For the same molecule, in assay [8], the call was inactive.

On to `Cc1cccc2c1NC(C)CC2C` (stereo unspecified), for which the cell count in [1] was found to be 424. The inhibition in assay [1] is -23.2% (inactive); in assay [2], -291% (inactive); in [4] it was 7.7% (inactive); in assay [9] it was 5.59% (inactive). The nuclei count in [2] was 187%. In addition, the z-score was 1.31 in [3] (setting [10]), -0.632 in [3] (setting [11]) and -0.589 in [3] (setting [12]). The fluorescence slope in assay [5] is -0.292 (inactive). For the same molecule, in [6], the NADPH fluorescence slope is -6.6e-06 (inactive). Besides, in assay [7], the slope was 0.00419 (inactive). Moreover, the outcome in assay [8] is “active; weak signal in gallbladder and intestine”.

Regarding `CSc1nc2sc3c(c2c2nnnn12)CC(C)(C)OC3`, the cell count in assay [1] worked out at 661. Further, the inhibition in [1] is -6.7% (inactive); in assay [2], -16.2% (inactive); in assay [4] it was -5.89% (inactive); in assay [9], 16.5% (inactive). Moreover, the nuclei count in assay [2] is 187%. For the same molecule, the results for the z-score in assay [3] (setting [10]), in [3] (setting [11]) and in assay [3] (setting [12]) were -1.26, 1.03 and 0.586, respectively. In addition, the fluorescence slope in assay [5] was -0.496 (inactive). In addition, the NADPH fluorescence slope in assay [6] was -6.6e-05 (inactive). Besides, the slope in assay [7] is 0.00446 (inactive). Besides, the molecule was classed as inactive in assay [8].

As to `Cn1c(SCC(=O)N2CCOCC2)nnc1-c1ccc(Cl)cc1Cl`, the cell count in assay [1] came to 359. Besides, the inhibition is -9.4% (inactive) in [1], -17.3% (inactive) in [2], 1.75% (inactive) in assay [4] and -14.7% (inactive) in [9]. Moreover, in assay [2], the nuclei count turned out to be 101%. The values for the z-score in [3] (setting [10]), in assay [3] (setting [11]) and in [3] (setting [12]) were 0.947, -0.186 and -0.938, respectively. Also, the fluorescence slope in [5] is -0.453 (inactive). For the same molecule, the NADPH fluorescence slope in assay [6] was 1.1e-05 (inactive). In addition, the slope in assay [7] is 0.00668 (inactive). Also, the result in assay [8] was inactive.

As to `COc1ccc(OC)c(C(O)c2coc3ccc(O)c(CN4CCOCC4)c23)c1` (stereo unspecified), the cell count in assay [1] stood at 395. Moreover, the inhibition in assay [1] was -2.4% (inactive); in assay [2], -6.2% (inactive); in assay [4], 1.42% (inactive); in assay [9], 36.3% (inactive). In assay [2], the nuclei count came out at 142%. The z-score in assay [3] (setting [10]) is -0.303; in [3] (setting [11]), 0.452; in [3] (setting [12]) it was 0.346. Further, the fluorescence slope in assay [5] is -0.45 (inactive). The NADPH fluorescence slope in assay [6] is -6.9e-05 (inactive). The slope in assay [7] was 0.00476 (inactive). In addition, in [8], the outcome was inactive.

`CCOC(=O)CSc1nc2sc3c(c2c(=O)[nH]1)CC(C)(C)OC3`: in assay [1], the cell count was found to be 583. Moreover, the inhibition is -40.2% (inactive) in [1], 18.3% (inactive) in [2], 7.48% (inactive) in assay [4] and -8.53% (inactive) in assay [9]. In assay [2], this molecule gave a nuclei count of 123%. Moreover, the z-score is -1.86 in [3] (setting [10]), 1.97 in assay [3] (setting [11]) and -0.11 in assay [3] (setting [12]). In addition, the fluorescence slope in assay [5] was -0.519 (inactive). In addition, the NADPH fluorescence slope in assay [6] is -0.000112 (inactive). Besides, the slope in [7] is 0.0047 (inactive). Moreover, in assay [8], the outcome was inactive.
